Consider three compounds from ChEMBL document CHEMBL1139315, “Search for new pharmacophores for antimalarial activity. Part II: synthesis and antimalarial activity of new 6-ureido-4-anilinoquinazolines” (Bioorg Med Chem, 2009).

For one data set, the system named is Mus musculus. As to the kind of experiment: Toxicity against Plasmodium yoelii nigeriensis MDR infected Swiss mice (Mus musculus) assessed as death at 100 mg/kg, perorally. Conditions: in vivo, po. Also noted: dose 100 mg/kg, route oral. It is filed as organism-based.
Data set [1] relates to Plasmodium falciparum. As to the kind of experiment: Antimalarial activity as schizonticidal activity after 48 hrs against chloroquine-sensitive Plasmodium falciparum 3D7. It is filed as functional. Conditions: 3D7, 48 h. In a few lines:
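3D7 ring stages synchronized with 5% sorbitol; 3% cell suspension at 1% parasitaemia added to duplicate wells of diluted compound (DMSO stock 5 mg/mL, diluted in RPMI). Incubated at 37 °C under CO2 for more than 40 h. Giemsa-stained thin smears counted by light microscopy; MIC = lowest concentration giving 100% inhibition of schizont maturation against untreated control.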

The subject of data set [2] is Plasmodium yoelii nigeriensis. Description: Antimalarial activity as reduced parasitaemia against Plasmodium yoelii nigeriensis MDR infected Swiss mice (Mus musculus) at 100 mg/kg peroral dose for 4 days. Details: scale not given: the % may be the effect or the level left. It is filed as functional. Conditions: route oral. In a few lines: (§1)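 Swiss mice (25 g, either sex), five per group, infected with 1 × 10^6 parasitized cells on day 0. Aqueous suspension given orally from day 0 to day 4; vehicle-only group as control. Parasitaemia read from tail-vein thin blood smears, reported as mean % parasitaemia on day 4 and day 7.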

For data set [3], the system named is Plasmodium yoelii nigeriensis. As to the kind of experiment: (§2) Antimalarial activity as reduced parasitaemia against Plasmodium yoelii nigeriensis MDR infected Swiss mice (Mus musculus) at 100 mg/kg peroral dose […]. Conditions: route oral. It is filed as functional. Also noted: scale not given: the % may be the effect or the level left. In a few lines: as §1

Data set [4] in a line: Selectivity index, ratio of CC50 for african green monkey (Cercopithecus aethiops) Vero C1008 cells to IC50 for chloroquine-sensitive Plasmodium falciparum 3D7. It is filed as functional. The method, boiled down: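 Vero C1008 cells exposed to serially diluted compound, highest 100 µg/mL, for 72 h; MTT read-out; CC50 = concentration killing 50% of cells. SI = CC50/IC50, with IC50 from the SYBR Green I assay on 3D7.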

Data set [5] deals with Plasmodium falciparum. Description: Antimalarial activity after 72 hrs against chloroquine-sensitive Plasmodium falciparum 3D7 infected erythrocytes by MSF assay. It is filed as functional, organism-based. Conditions: 3D7, 72 h. The method, boiled down:
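P. falciparum 3D7 kept in RPMI with gentamicin 40 µg/mL, Fungizone 0.25 µg/mL and 10% FBS (pH 7.2) at 37 °C under CO2. Twofold serial dilutions over seven concentrations, top 10–500 ng/mL, duplicate wells; 2.5% haematocrit, 0.5% parasitaemia; 72 h. SYBR Green I in lysis buffer (Tris pH 7.5, EDTA, saponin, Triton X-100), 1 h at room temperature, fluorescence read; IC50 by logit regression.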

Data set [6] deals with Plasmodium yoelii nigeriensis. Described as §2. It is filed as functional. Details: scale not given: the % may be the effect or the level left. Conditions: route oral. The method, boiled down:
as §1
This is another data set of the same source.

Converted amounts (≈) assume the structure as drawn.

On to `O=C(Nc1ccc(Br)cc1)Nc1ccc2ncnc(Nc3cccc(C(F)(F)F)c3)c2c1`, for which the results for the Activity result (with Mus musculus; in data set [2]) were “Toxic” and 50.4%, respectively. Also, in the data set with Plasmodium falciparum [1], 2 µg/mL (≈ 3.98 µM) was the least that counted as inhibitory (MIC).
In the case of `COc1ccc(Nc2ncnc3ccc(NC(=O)Nc4ccc(Cl)c(C(F)(F)F)c4)cc23)cc1OC`, the Activity in data set [3] is 0.49%; in data set [2], 0%; in data set [6], 99%. Moreover, 0.25 µg/mL (≈ 0.483 µM) was the least that counted as inhibitory against Plasmodium falciparum [1] (MIC). For the same compound, the “Ratio CC50/IC50” value in data set [4] came to 345.8. Moreover, half-maximal inhibition in the data set with Plasmodium falciparum [5] (IC50) required 0.0182 µg/mL (≈ 0.0351 µM).
Consider `O=C(Nc1ccc(Cl)cc1)Nc1ccc2ncnc(Nc3cccc(F)c3)c2c1`, for which the Activity amounted to 0.03% in data set [3], 0% in data set [2] and 99% in data set [6]. Besides, inhibition of growth against Plasmodium falciparum [1] (MIC) required 0.5 µg/mL (≈ 1.23 µM).
